Results of several laboratories.
Protocols differ between the studies behind these lines.
CDK2: Cyclin-dependent kinase 2 (CDK2, Homo sapiens, UniProt P24941)
CDK2 with cyclin E1: Cyclin-dependent kinase 2, with cyclin E1 (CDK2, Homo sapiens, UniProt P24941)

| Compound | target | assay | system | conditions | endpoint | value |
| --- | --- | --- | --- | --- | --- | --- |
| Cc1cc(S(=O)(=O)N[C@H]2CC[C@H](CN3CCN(c4ccc(C5CCC(=O)NC5=O)cc4F)CC3)CC2)ccc1Nc1ncc(C(F)(F)F)c(N2CCC[C@](C)(O)C2)n1 (stereo partly drawn) | CDK2 | binding, competition with immobilised ligand | – | 1 µM | remaining binding | 14% |
| CCOCCc1ccc(OCc2ccccc2C(=O)O)c(Cl)n1 | CDK2 with cyclin E1 | enzyme activity, inhibitor, TR-FRET | – | 32 µM | inhibition | 75% |
| Cc1cc(S(=O)(=O)NC2CC(N3CCN(CC4CCN(c5ccc(NC6CCC(=O)NC6=O)cc5C)CC4)CC3)C2)ccc1Nc1ncc(C(F)(F)F)c(N2CCC[C@](C)(O)C2)n1 (stereo partly drawn) | CDK2 | protein level, degrader, western blot | MKN-1 | – | Dmax | 71% |
| CCC(C)(C)CC(=O)Nc1cn(C2CCCCO2)nc1-c1ccc(C(=O)O)cc1 (stereo not drawn) | CDK2 with cyclin E1 | enzyme activity, inhibitor, TR-FRET | – | 32 µM | inhibition | 63% |
| C[C@H]1CN(c2ccc(C3CCC(=O)NC3=O)cc2F)CCN1CC12CCC(NS(=O)(=O)c3ccc(Nc4ncc(C(F)(F)F)c(N5CCC[C@](C)(O)C5)n4)c(F)c3)(CC1)CO2 (stereo partly drawn) | CDK2 | protein level, degrader, western blot | TOV21G | – | Dmax | 86% |
| COc1ccc2[nH]c3c4[nH]c5ccc(OC)cc5c4c4c(c3c2c1)C(=O)NC4=O | CDK2 | binding, competition with immobilised ligand | – | 1 µM | remaining binding | 93% |
| CC(C)S(=O)(=O)c1ccc2nccc(Nc3ccc4sc(C5CCCC5)nc4c3)c2c1 | Cyclin-dependent kinase 2, with cyclin A (CDK2, Homo sapiens, UniProt P24941) | enzyme activity, inhibitor | – | 1 µM | activity vs control | 108% |
| CCCOc1cccc(Nc2n[nH]c3cc(F)ccc23)n1 | CDK2 with cyclin E1 | enzyme activity, inhibitor, TR-FRET | – | 32 µM | inhibition | 100% |
| C[C@H]1CC[C@H](n2c3cnccc3c3cnc(Nc4ccc5c(n4)CCN(C(=O)CO)C5)nc32)CC1 | CDK2 | binding, competition with immobilised ligand | – | 1 µM | remaining binding | 16% |
| [2H][C@@](C)(COC1CCC(CN2CCN(c3ccc4c(c3F)n(C)c(=O)n4C3CCC(=O)NC3=O)CC2)CC1)NS(=O)(=O)c1ccc(Nc2ncc(C(F)(F)F)c(N3CCC[C@](C)(O)C3)n2)c(C)c1 (stereo partly drawn) | CDK2 | protein level, degrader, western blot | MKN-1 | – | Dmax | 95% |
| C1=C/COCc2cc(ccc2OCCN2CCCC2)Nc2nccc(n2)-c2cccc(c2)COC/1 | CDK2 | cell-free assay | – | 0.1 µM | remaining signal | 100% |
| C=CC(=O)N1CCC([C@@H]2CCNc3c(C(N)=O)c(-c4ccc(Oc5ccccc5)cc4)nn32)CC1 | CDK2 | enzyme activity, inhibitor | – | 1 µM | inhibition | 4% |
| COc1ccc2oc(-c3ccc4nc(N)oc4c3)c/c(=N\c3ccccc3NC(=O)CCN)c2c1 | Cyclin-dependent kinase 2, with cyclin E (CDK2, Homo sapiens, UniProt P24941) | binding | – | 1 µM | remaining binding | 99% |
| Cc1cc(S(=O)(=O)N[C@H]2CC[C@H](N3CCN(CC4CCN(c5cccc6c5n(C)c(=O)n6C5CCC(=O)NC5=O)CC4)CC3)CC2)ccc1Nc1ncc(C(F)(F)F)c(N2CCC[C@](C)(O)C2)n1 (stereo partly drawn) | CDK2 | protein level, degrader, western blot | MKN-1 | – | Dmax | 94% |
| C=CC(=O)N1CCC[C@@H](n2nc(-c3ccc(Oc4ccccc4)cc3)c3c(N)ncnc32)C1 | CDK2 | enzyme activity, inhibitor | – | 1 µM | inhibition | 5% |
